Experimental findings from ChEMBL document CHEMBL1145027, “Design and synthesis of statine-based cell-permeable peptidomimetic inhibitors of human beta-secretase” (J Med Chem, 2003) are described below.

As a reminder, the IC50 is the concentration at which inhibition is half-maximal. Low values mean greater potency in that assay, high ones weaker potency in that assay. What is called EC50 is the concentration that produces a half-maximal response. Low readings indicate a more potent agent, high ones a less potent agent.

One assay has as its target Beta-secretase 1 (Homo sapiens, UniProt P56817). The assay can be described thus: Inhibition of human beta-secretase (BACE) in MBP-C125 assay. An outline of the steps: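 BACE activity measured with maltose-binding protein fused C-125 (MBP-C125) substrate; IC50 taken as the concentration giving 50% inhibition of enzyme activity, averaged from two or more runs.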
The subject of another assay is HEK293. Nature of the assay: Inhibition of A beta-secretion in transfected human embryonic kidney (HEK293) cells. It is filed as functional, cell-based. In a few lines:
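Transfected HEK-293 cells incubated with inhibitor; Aβ secretion measured and EC50 taken as the concentration giving 50% inhibition of Aβ production.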

SMILES strings stand for the structures. Where a SMILES comes first, the peptide text is derived from it. [ ]: non-standard residue; d: D form. Sta = CC(C)C[C@H](N)[C@@H](O)CC(=O)O

Beta-secretase 1, sequence (P56817 whole entry, the tested form may be a part): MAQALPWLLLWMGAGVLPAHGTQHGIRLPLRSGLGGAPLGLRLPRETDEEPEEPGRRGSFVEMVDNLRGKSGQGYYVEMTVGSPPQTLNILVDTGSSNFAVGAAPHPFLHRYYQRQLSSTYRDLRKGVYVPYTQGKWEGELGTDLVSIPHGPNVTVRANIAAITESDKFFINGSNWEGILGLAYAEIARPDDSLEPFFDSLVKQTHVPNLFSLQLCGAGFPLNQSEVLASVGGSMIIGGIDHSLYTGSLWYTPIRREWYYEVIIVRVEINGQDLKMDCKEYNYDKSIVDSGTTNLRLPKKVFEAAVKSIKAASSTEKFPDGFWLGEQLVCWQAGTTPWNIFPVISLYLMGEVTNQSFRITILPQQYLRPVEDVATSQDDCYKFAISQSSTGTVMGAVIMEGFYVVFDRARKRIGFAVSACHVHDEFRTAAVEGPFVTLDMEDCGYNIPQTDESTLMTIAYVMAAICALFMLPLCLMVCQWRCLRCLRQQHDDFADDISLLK

For the molecule `CSCC[C@H](NC(=O)[C@@H](NC(=O)OC(C)(C)C)C(C)C)C(=O)NC(CC(C)C)[C@@H](O)CC(=O)N[C@@H](C(=O)NO)C(C)C` (stereo partly specified), at Beta-secretase 1, it took 94 µM to reach half-maximal inhibition (IC50).

As to `CCCCNC(=O)[C@H](NC(=O)C[C@H](O)C(CC(C)C)NC(=O)[C@H](CCSC)NC(=O)[C@@H](NC(=O)OC(C)(C)C)C(C)C)C(C)C` (stereo partly specified), the IC50 on Beta-secretase 1 is > 200 µM.

On Beta-secretase 1, `CSCC[C@H](NC(=O)[C@@H](NC(C)=O)C(C)C)C(=O)N[C@@H](CC(C)C)[C@@H](O)CC(=O)N[C@H](C(=O)N[C@@H](C)C(=O)N[C@@H](CCC(=O)O)C(=O)N[C@@H](Cc1ccccc1)C(=O)O)C(C)C` (Ac-VM[Sta]VAEF-OH) gave an IC50 of 0.3 µM.

For the molecule `CSCC[C@H](NC(=O)[C@@H](NC(=O)OC(C)(C)C)C(C)C)C(=O)NC(CC(C)C)[C@@H](O)CC(=O)N[C@@H](C(=O)NCc1ccc2c(c1)OCO2)C(C)C` (stereo partly specified), the IC50 on Beta-secretase 1 was > 100 µM.

Molecule `CC(C)CC(NC(=O)CCCOc1ccccc1)[C@@H](O)CC(=O)N[C@@H](C(=O)N[C@H](C)C(=O)N[C@H](CCC(=O)O)C(=O)N[C@H](Cc1ccccc1)C(=O)O)C(C)C` (stereo partly specified) had an IC50 at Beta-secretase 1 of 25 µM.

Consider `CC(C)CC(NC(=O)C(O)c1cccc2ccccc12)[C@@H](O)CC(=O)N[C@@H](C(=O)N[C@H](C)C(=O)N[C@H](CCC(=O)O)C(=O)N[C@H](Cc1ccccc1)C(=O)O)C(C)C` (stereo partly specified), for which the IC50 against Beta-secretase 1 is 4 µM.

At Beta-secretase 1, `COC(=O)[C@@H]1CC(NC(=O)[C@H](NC(=O)C[C@H](O)[C@@H](Cc2cc(F)cc(F)c2)NC(=O)C(O)c2ccccc2-c2ccccc2)C(C)C)C[C@H](C(=O)OC)C1` (single isomer, unassigned; isomer 2) gave an IC50 of 10 µM. The concentration giving a half-maximal response (EC50) with HEK293 was > 10 µM.

On Beta-secretase 1, `CSCC[C@H](NC(=O)[C@@H](NC(=O)OC(C)(C)C)C(C)C)C(=O)NC(CC(C)C)[C@@H](O)CC(=O)N[C@@H](C(=O)NCc1cccc(C(=O)O)c1)C(C)C` (stereo partly specified) had an IC50 of 4 µM.

At Beta-secretase 1, `CC(C)CC(NC(=O)Cc1cccc2ccccc12)[C@@H](O)CC(=O)N[C@@H](C(=O)N[C@H](C)C(=O)N[C@H](CCC(=O)O)C(=O)N[C@H](Cc1ccccc1)C(=O)O)C(C)C` (stereo partly specified) yielded an IC50 of 42 µM.

At Beta-secretase 1, `CC(C)C[C@H](NC(=O)C(O)c1cccc2ccccc12)[C@@H](O)CC(=O)N[C@H](C(=O)NCc1ccc(C(=O)O)cc1)C(C)C` (stereo partly specified) showed an IC50 of 50 µM.

Take `COC(=O)[C@@H]1CC(NC(=O)[C@H](NC(=O)C[C@H](O)C(CC(C)C)NC(=O)[C@H](CCSC)NC(=O)[C@@H](NC(=O)OC(C)(C)C)C(C)C)C(C)C)C[C@H](C(=O)OC)C1` (stereo partly specified): half-maximal inhibition against Beta-secretase 1 (IC50) required 10 µM.

For the molecule `CC(C)CC(NC(=O)C(O)c1ccccc1Oc1ccccc1)[C@@H](O)CC(=O)N[C@@H](C(=O)N[C@H](C)C(=O)N[C@H](CCC(=O)O)C(=O)N[C@H](Cc1ccccc1)C(=O)O)C(C)C` (stereo partly specified), half-maximal inhibition against Beta-secretase 1 (IC50) required 14 µM.

For the molecule `CSCC[C@H](NC(=O)[C@@H](NC(=O)OC(C)(C)C)C(C)C)C(=O)NC(CC(C)C)[C@@H](O)CC(=O)N[C@@H](C(=O)NC1C[C@@H](C(=O)O)C[C@@H](C(=O)O)C1)C(C)C` (stereo partly specified), on Beta-secretase 1, inhibition was half-maximal at 0.3 µM (IC50).

At Beta-secretase 1, `CC(C)CC(NC(=O)C(O)c1cccc(Oc2ccccc2)c1)[C@@H](O)CC(=O)N[C@@H](C(=O)N[C@H](C)C(=O)N[C@H](CCC(=O)O)C(=O)N[C@H](Cc1ccccc1)C(=O)O)C(C)C` (stereo partly specified) gave an IC50 of 6 µM.

`CC(C)CC(NC(=O)C(O)c1ccccc1OCc1ccccc1)[C@@H](O)CC(=O)N[C@@H](C(=O)N[C@H](C)C(=O)N[C@H](CCC(=O)O)C(=O)N[C@H](Cc1ccccc1)C(=O)O)C(C)C` (stereo partly specified) showed an IC50 on Beta-secretase 1 of 11 µM.

For the molecule `CSCC[C@H](NC(=O)[C@@H](NC(=O)OC(C)(C)C)C(C)C)C(=O)NC(CC(C)C)[C@@H](O)CC(=O)N[C@@H](C(=O)NCc1ccc(C(=O)O)cc1)C(C)C` (stereo partly specified), at Beta-secretase 1, it took 4 µM to reach half-maximal inhibition (IC50).

In the case of `CSCC[C@H](NC(=O)[C@@H](NC(=O)OC(C)(C)C)C(C)C)C(=O)NC(CC(C)C)[C@@H](O)CC(=O)N[C@@H](C(=O)NCc1ccncc1)C(C)C` (stereo partly specified), the IC50 on Beta-secretase 1 was > 100 µM.

In turn, `CC(C)C[C@H](NC(=O)C(O)c1ccccc1Br)[C@@H](O)CC(=O)N[C@H](C(=O)NCc1ccc(C(=O)O)cc1)C(C)C` (stereo partly specified) showed an IC50 on Beta-secretase 1 of 40 µM.

With `CSCC[C@H](NC(=O)[C@@H](NC(=O)OC(C)(C)C)C(C)C)C(=O)NC(CC(C)C)[C@@H](O)CC(=O)N[C@@H](C(=O)NCCC(=O)O)C(C)C` (stereo partly specified), the IC50 against Beta-secretase 1 was determined as 30 µM.

The molecule `CC(C)CC(NC(=O)c1ccc2ccccc2c1)[C@@H](O)CC(=O)N[C@@H](C(=O)N[C@H](C)C(=O)N[C@H](CCC(=O)O)C(=O)N[C@H](Cc1ccccc1)C(=O)O)C(C)C` (stereo partly specified) came in with an IC50 against Beta-secretase 1 of 48 µM.

On Beta-secretase 1, `CSCC[C@H](NC(=O)[C@@H](NC(=O)OC(C)(C)C)C(C)C)C(=O)NC(CC(C)C)[C@@H](O)CC(=O)N[C@@H](C(=O)NCCCC(=O)O)C(C)C` (stereo partly specified) gave an IC50 of 47 µM.

The molecule `COc1cc(CC(=O)NC(CC(C)C)[C@@H](O)CC(=O)N[C@@H](C(=O)N[C@H](C)C(=O)N[C@H](CCC(=O)O)C(=O)N[C@H](Cc2ccccc2)C(=O)O)C(C)C)cc(OC)c1OC` (stereo partly specified) came in with an IC50 on Beta-secretase 1 of 94 µM.

The molecule `COC(=O)CCCNC(=O)[C@H](NC(=O)C[C@H](O)C(CC(C)C)NC(=O)[C@H](CCSC)NC(=O)[C@@H](NC(=O)OC(C)(C)C)C(C)C)C(C)C` (stereo partly specified) had an IC50 against Beta-secretase 1 of 47 µM.

At Beta-secretase 1, `CSCC[C@H](NC(=O)[C@@H](NC(=O)OC(C)(C)C)C(C)C)C(=O)NC(CC(C)C)[C@@H](O)CC(=O)N[C@@H](C(=O)NCc1cccc(OCC(=O)O)c1)C(C)C` (stereo partly specified) showed an IC50 of 5 µM.

At Beta-secretase 1, `CO[C@H](C(=O)NC(CC(C)C)[C@@H](O)CC(=O)N[C@@H](C(=O)N[C@H](C)C(=O)N[C@H](CCC(=O)O)C(=O)N[C@H](Cc1ccccc1)C(=O)O)C(C)C)c1ccccc1` (stereo partly specified) displayed a concentration for half-maximal inhibition (IC50) of 28 µM.

Molecule `CC(C)Cc1ccc(C(=O)NC(CC(C)C)[C@@H](O)CC(=O)N[C@@H](C(=O)N[C@H](C)C(=O)N[C@H](CCC(=O)O)C(=O)N[C@H](Cc2ccccc2)C(=O)O)C(C)C)cc1` (stereo partly specified) yielded an IC50 against Beta-secretase 1 of 28 µM.

For `CC(C)CC(NC(=O)Cc1ccc(-c2ccccc2)cc1)[C@@H](O)CC(=O)N[C@@H](C(=O)N[C@H](C)C(=O)N[C@H](CCC(=O)O)C(=O)N[C@H](Cc1ccccc1)C(=O)O)C(C)C` (stereo partly specified), 56 µM corresponded to half-maximal inhibition against Beta-secretase 1 (IC50).

Consider `CC(C)CC(NC(=O)Cc1ccccc1)[C@@H](O)CC(=O)N[C@@H](C(=O)N[C@H](C)C(=O)N[C@H](CCC(=O)O)C(=O)N[C@H](Cc1ccccc1)C(=O)O)C(C)C` (stereo partly specified), for which the concentration for half-maximal inhibition (IC50) against Beta-secretase 1 amounted to 130 µM.

For `CCCCOc1ccc(C(=O)NC(CC(C)C)[C@@H](O)CC(=O)N[C@@H](C(=O)N[C@H](C)C(=O)N[C@H](CCC(=O)O)C(=O)N[C@H](Cc2ccccc2)C(=O)O)C(C)C)cc1` (stereo partly specified), inhibition against Beta-secretase 1 was half-maximal at 27 µM (IC50).

As for `CSCC[C@H](NC(=O)[C@@H](NC(=O)OC(C)(C)C)C(C)C)C(=O)NC(CC(C)C)[C@@H](O)CC(=O)N[C@@H](C(=O)NC1CCCCC1)C(C)C` (stereo partly specified), the IC50 at Beta-secretase 1 is > 200 µM.

Turning to `CC(C)CC(NC(=O)C(O)c1ccccc1Br)[C@@H](O)CC(=O)N[C@@H](C(=O)N[C@H](C)C(=O)N[C@H](CCC(=O)O)C(=O)N[C@H](Cc1ccccc1)C(=O)O)C(C)C` (stereo partly specified), half-maximal inhibition at Beta-secretase 1 (IC50) required 3 µM.

In the case of `COC(=O)[C@@H]1CC(NC(=O)[C@@H](NC(=O)C[C@H](O)[C@H](CC(C)C)NC(=O)C(O)c2cccc3ccccc23)C(C)C)C[C@H](C(=O)OC)C1` (stereo partly specified), half-maximal inhibition against Beta-secretase 1 (IC50) was put at 140 µM.

As to `CC(C)CC(NC(=O)[C@@H](O)c1ccccc1)[C@@H](O)CC(=O)N[C@@H](C(=O)N[C@H](C)C(=O)N[C@H](CCC(=O)O)C(=O)N[C@H](Cc1ccccc1)C(=O)O)C(C)C` (stereo partly specified), inhibition at Beta-secretase 1 was half-maximal at 17 µM (IC50).

`CO[C@](C)(C(=O)NC(CC(C)C)[C@@H](O)CC(=O)N[C@@H](C(=O)N[C@H](C)C(=O)N[C@H](CCC(=O)O)C(=O)N[C@H](Cc1ccccc1)C(=O)O)C(C)C)c1ccccc1` (stereo partly specified) displayed an IC50 against Beta-secretase 1 of 41 µM.

Molecule `CC(C)CC(NC(=O)Cc1ccc(F)cc1F)[C@@H](O)CC(=O)N[C@@H](C(=O)N[C@H](C)C(=O)N[C@H](CCC(=O)O)C(=O)N[C@H](Cc1ccccc1)C(=O)O)C(C)C` (stereo partly specified) showed an IC50 against Beta-secretase 1 of 140 µM.

In the case of `CSCC[C@H](NC(=O)[C@@H](NC(=O)OC(C)(C)C)C(C)C)C(=O)NC(CC(C)C)[C@@H](O)CC(=O)N[C@@H](C(=O)NCc1ccccc1)C(C)C` (stereo partly specified), the IC50 against Beta-secretase 1 is > 200 µM.

As for `COC(=O)[C@@H]1CC(NC(=O)[C@H](NC(=O)C[C@H](O)[C@@H](Cc2cc(F)cc(F)c2)NC(=O)C(O)c2ccccc2-c2ccccc2)C(C)C)C[C@H](C(=O)OC)C1` (single isomer, unassigned; isomer 1), the IC50 against Beta-secretase 1 worked out at 0.12 µM. Moreover, the EC50 in the assay with HEK293 turned out to be 4 µM.

Regarding `CC(C)C[C@H](NC(=O)C(O)c1cccc2ccccc12)[C@@H](O)CC(=O)N[C@H](C(=O)NC1C[C@@H](C(=O)O)C[C@@H](C(=O)O)C1)C(C)C` (stereo partly specified), at Beta-secretase 1, the IC50 worked out at 3 µM.

At Beta-secretase 1, `COC(=O)CCCCC(=O)NC(CC(C)C)[C@@H](O)CC(=O)N[C@@H](C(=O)N[C@H](C)C(=O)N[C@H](CCC(=O)O)C(=O)N[C@H](Cc1ccccc1)C(=O)O)C(C)C` (stereo partly specified) registered an IC50 of 50 µM.
